Measurements taken from ChEMBL document CHEMBL3526049 (Drug Metab Dispos, 2012).

How the values were obtained:
[1] = Half life in wild-type Sprague-Dawley rat at 5 mg/kg, po by LC-MS/MS analysis; format: ADME, organism-based; parameters: dose 5 mg/kg, route oral; settings: in vivo
Outline: (§1)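 Male Sprague-Dawley rats (knockouts age- and weight-matched to wild type), femoral-artery and vein cannulated, recovered ≥2 days. IV/oral crossover: 1 mg/kg IV bolus on day 0, then after a 3-day washout 5 mg/kg oral gavage in 10 ml/kg 50% Cremophor EL in ethanol. Arterial plasma 0–24 h, protein-precipitated, LC-MS/MS (positive ion, 1–5000 ng/ml). Noncompartmental analysis; n=5–9.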

[2] = Drug excretion in bile duct-cannulated BCRP knockout Sprague-Dawley rat bile at 1 mg/kg, iv up to 24 hrs; format: ADME, organism-based; parameters: dose 1 mg/kg, route intravenous; settings: read-out: Drug excretion
Outline: (§2)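 Male Sprague-Dawley rats with bile-duct and femoral cannulation, housed in metabolism cages. Given an IV bolus of 1 mg/kg in 2 ml/kg 50% Cremophor EL in ethanol. Urine, bile and feces collected in toto 0–24 h, with cage wash at 24 h. Amounts quantified by LC-MS/MS and expressed as % of dose; n=6–12.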

[3] = Drug excretion in bile duct-cannulated MDR1A knockout Sprague-Dawley rat urine at 1 mg/kg, iv up to 24 hrs; format: ADME, organism-based; parameters: dose 1 mg/kg, route intravenous; settings: read-out: Drug excretion
Outline: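 Male Sprague-Dawley Mdr1a knockout rats with bile duct and femoral cannulas, housed in metabolism cages. […] Urine, bile and feces were collected in total over 0–24 h, and cage wash was taken at 24 h.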

[4] = Drug excretion in bile duct-cannulated MDR1A knockout Sprague-Dawley rat feces at 1 mg/kg, iv up to 24 hrs; format: ADME, organism-based; parameters: dose 1 mg/kg, route intravenous; settings: faeces, read-out: Drug excretion; outline: as §2
[5] = Tmax in MDR1A knockout Sprague-Dawley rat at 5 mg/kg, po by LC-MS/MS analysis; format: ADME, organism-based; parameters: dose 5 mg/kg, route oral; settings: in vivo
[6] = Drug excretion in bile duct-cannulated MRP2 knockout Sprague-Dawley rat feces at 1 mg/kg, iv up to 24 hrs; format: ADME, organism-based; parameters: dose 1 mg/kg, route intravenous; settings: faeces, read-out: Drug excretion; outline: as §2
[7] = Drug excretion in bile duct-cannulated MRP2 knockout Sprague-Dawley rat bile at 1 mg/kg, iv up to 24 hrs; format: ADME, organism-based; parameters: dose 1 mg/kg, route intravenous; settings: read-out: Drug excretion; outline: as §2
[8] = Drug excretion in bile duct-cannulated BCRP knockout Sprague-Dawley rat urine at 1 mg/kg, iv up to 24 hrs; format: ADME, organism-based; parameters: dose 1 mg/kg, route intravenous; settings: read-out: Drug excretion; outline: as §2
Kidney = test: Drug uptake in BCRP knockout Sprague-Dawley rat kidney at 1 mg/kg, iv; format: ADME, organism-based; parameters: dose 1 mg/kg, route intravenous; settings: in vivo
[9] = Half life in MDR1A knockout Sprague-Dawley rat at 1 mg/kg, iv by LC-MS/MS analysis; format: ADME, organism-based; parameters: dose 1 mg/kg, route intravenous; settings: in vivo
Outline: (§3)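 Male Sprague-Dawley rats (knockout or wild type matched for age and weight), femoral artery and vein cannulated, at least 2 days recovery. Crossover design: IV bolus 1 mg/kg on day 0 (saline with 0.2 M equivalents HCl), oral gavage 10 mg/kg on day 3 (water with 0.2 M equivalents HCl). Arterial plasma sampled to 24 h (Mdr1a oral arm to 4 h). Analysed by LC-MS/MS and noncompartmental analysis.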

[10] = Clearance in BCRP knockout Sprague-Dawley rat at 1 mg/kg, iv by LC-MS/MS analysis; settings: in vivo
[11] = Volume of distribution at steady state in MRP2 knockout Sprague-Dawley rat at 1 mg/kg, iv by LC-MS/MS analysis; format: ADME, organism-based; parameters: dose 1 mg/kg, route intravenous; settings: in vivo, read-out: Vdss; outline: as §3
[12] = Oral bioavailability in MDR1A knockout Sprague-Dawley rat at 5 mg/kg by LC-MS/MS analysis; format: ADME, organism-based; settings: in vivo
[13] = AUC (infinity) in wild-type Sprague-Dawley rat at 1 mg/kg, iv by LC-MS/MS analysis; format: ADME, organism-based; parameters: time infinity, dose 1 mg/kg, route intravenous; settings: plasma
[14] = Half life in wild-type Sprague-Dawley rat at 1 mg/kg, iv by LC-MS/MS analysis; format: ADME, organism-based; parameters: dose 1 mg/kg, route intravenous; settings: in vivo; outline: as §3
[15] = Half life in MDR1A knockout Sprague-Dawley rat at 5 mg/kg, po by LC-MS/MS analysis; format: ADME, organism-based; parameters: dose 5 mg/kg, route oral; settings: in vivo; outline: as §1
[16] = Volume of distribution at steady state in MDR1A knockout Sprague-Dawley rat at 1 mg/kg, iv by LC-MS/MS analysis; format: ADME, organism-based; parameters: dose 1 mg/kg, route intravenous; settings: in vivo, read-out: Vdss; outline: as §3
[17] = Drug excretion in bile duct-cannulated BCRP knockout Sprague-Dawley rat feces at 1 mg/kg, iv up to 24 hrs; format: ADME, organism-based; parameters: dose 1 mg/kg, route intravenous; settings: faeces, read-out: Drug excretion; outline: as §2
[18] = Tmax in MRP2 knockout Sprague-Dawley rat at 5 mg/kg, po by LC-MS/MS analysis; format: ADME, organism-based; parameters: dose 5 mg/kg, route oral; settings: in vivo; outline: as §1
[19] = Clearance in MDR1A knockout Sprague-Dawley rat at 1 mg/kg, iv by LC-MS/MS analysis; settings: in vivo
[20] = AUC (infinity) in MDR1A knockout Sprague-Dawley rat at 1 mg/kg, iv by LC-MS/MS analysis; format: ADME, organism-based; parameters: time infinity, dose 1 mg/kg, route intravenous; settings: plasma
[21] = Oral bioavailability in BCRP knockout Sprague-Dawley rat at 5 mg/kg by LC-MS/MS analysis; format: ADME, organism-based; settings: in vivo; outline: as §1
Liver = test: Drug uptake in BCRP knockout Sprague-Dawley rat liver at 1 mg/kg, iv; format: ADME, organism-based; parameters: dose 1 mg/kg, route intravenous; settings: in vivo
[22] = Drug excretion in bile duct-cannulated wild-type Sprague-Dawley rat feces at 1 mg/kg, iv up to 24 hrs; format: ADME, organism-based; parameters: dose 1 mg/kg, route intravenous; settings: faeces, read-out: Drug excretion; outline: as §2
[23] = Oral bioavailability in wild-type Sprague-Dawley rat at 5 mg/kg by LC-MS/MS analysis; format: ADME, organism-based; settings: in vivo; outline: as §1
[24] = Cmax in MDR1A knockout Sprague-Dawley rat at 5 mg/kg, po by LC-MS/MS analysis; format: ADME, organism-based; parameters: dose 5 mg/kg, route oral; settings: in vivo; outline: as §1
[25] = Volume of distribution at steady state in wild-type Sprague-Dawley rat at 1 mg/kg, iv by LC-MS/MS analysis; format: ADME, organism-based; parameters: dose 1 mg/kg, route intravenous; settings: in vivo, read-out: Vdss; outline: as §3

CC(=O)O[C@H]1C(=O)[C@@]2(C)[C@H]([C@H](OC(=O)c3ccccc3)[C@]3(O)C[C@H](OC(=O)[C@H](O)[C@@H](NC(=O)c4ccccc4)c4ccccc4)C(C)=C1C3(C)C)[C@]1(OC(C)=O)CO[C@@H]1C[C@@H]2O [PACLITAXEL]
half-life [1]: 4.4 h
dose excreted at 24 h [2]: 0.1%
dose excreted at 24 h [3]: 0.14%
dose excreted at 24 h [4]: 0.21%
Tmax [5]: 1.2 h
dose excreted at 24 h [6]: 2.8%
dose excreted at 24 h [7]: 0.2%
dose excreted at 24 h [8]: 2%
Drug uptake (Kidney): Active
half-life [9]: 12.2 h
clearance [10]: 102 mL/min/kg
Vd [11]: 28.6 L/kg
bioavailability [12]: 47%
AUC(0-inf) [13]: 172 ng·h/mL
half-life [14]: 7.2 h
half-life [15]: 10 h
Vd [16]: 38.1 L/kg
dose excreted at 24 h [17]: 1%
Tmax [18]: 0.9 h
clearance [19]: 66.7 mL/min/kg
AUC(0-inf) [20]: 303 ng·h/mL
bioavailability [21]: 13%
Drug uptake (Liver): Active
dose excreted at 24 h [22]: 2.3%
bioavailability [23]: 12%
Cmax [24]: 145 ng/mL
Vd [25]: 30.3 L/kg
